Assay results as given in ChEMBL document CHEMBL3421557, “Sesamol reduces the atherogenicity of electronegative L5 LDL in vivo and in vitro” (J Nat Prod, 2015).
The source made the active and inactive calls.

Assays:
Syrian golden hamster [1] = assay: Toxicity in high-fat diet fed Syrian hamster assessed as mortality at 50 to 100 mg/kg, po administered for 16 weeks measured over 22 weeks; assay type: organism-based, Mesocricetus auratus; parameters: dose 50-100 mg/kg, route oral; details: in vivo, 3696 h
Syrian golden hamster [2] = assay: Toxicity in high-fat diet fed Syrian hamster assessed as change in body weight at 50 to 100 mg/kg, po administered for 16 weeks measured over 22 weeks; assay type: organism-based, Mesocricetus auratus; parameters: dose 50-100 mg/kg, route oral; details: in vivo, 3696 h
Syrian golden hamster [3] = assay: Antiatherogenic activity in high-fat diet fed po dosed Syrian hamster assessed as decrease in total LDL electronegativity administered for 16 weeks by agarose gel electrophoresis; assay type: functional, organism-based; details: Mesocricetus auratus
In short: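 Total LDL from hamsters fed 16 weeks as chow, HFD, or HFD plus 50 or 100 mg/kg by gavage in 0.5% CMC. LDL isolated by KBr ultracentrifugation with EDTA and nitrogen protection. Samples of 2.5 µg run on 0.7% agarose (90 mM Tris/90 mM boric acid, pH 8.2) at 100 V for 1.4 h to assess electronegativity.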

Syrian golden hamster [4] = assay: Antiatherogenic activity in high-fat diet fed po dosed Syrian hamster assessed as decrease in plasma L5 level administered for 16 weeks by fast protein liquid chromatographic analysis; assay type: functional, organism-based; details: Mesocricetus auratus
Syrian golden hamster [5] = assay: Antiatherogenic activity in high-fat diet fed Syrian hamster assessed as decrease in plasma total cholesterol level at 50 to 100 mg/kg, po administered for 16 weeks by automated analyzer relative to high-fat diet fed control; assay type: functional, organism-based; details: Mesocricetus auratus
In short: (§1)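 High-fat-diet hamsters gavaged 50 or 100 mg/kg in 0.5% CMC for 16 weeks (n = 8/group); chow and HFD controls received vehicle. Serum from fasted blood (3000g, 10 min) was assayed for TC, TG, VLDL-C, LDL-C and HDL-C with enzymatic kits on an automated analyzer. Mean ± SD, Student's t-test versus HFD group.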

Syrian golden hamster [6] = assay: Antiatherogenic activity in high-fat diet fed Syrian hamster assessed as decrease in plasma very-low-density lipoprotein cholesterol level at 50 to 100 mg/kg, po administered for 16 weeks by automated analyzer relative to high-fat diet fed control; assay type: functional, organism-based; details: Mesocricetus auratus; in short: as §1
Syrian golden hamster [7] = assay: Antiatherogenic activity in high-fat diet fed Syrian hamster assessed as decrease in plasma low-density lipoprotein cholesterol level at 50 to 100 mg/kg, po administered for 16 weeks by automated analyzer relative to high-fat diet fed control; assay type: functional, organism-based; details: Mesocricetus auratus; in short: as §1
Syrian golden hamster [8] = assay: Antiatherogenic activity in high-fat diet fed Syrian hamster assessed as decrease in plasma trigylceride level at 50 to 100 mg/kg, po administered for 16 weeks by automated analyzer relative to high-fat diet fed control; assay type: functional, organism-based; details: Mesocricetus auratus; in short: as §1
Syrian golden hamster [9] = assay: Antiatherogenic activity in high-fat diet fed Syrian hamster assessed as reduction of atherosclerotic lesions size in aortic arch at 50 mg/kg, po administered for 16 weeks by oil red o staining-based assay relative to high-fat diet fed control; assay type: functional, Mesocricetus auratus; parameters: scale not given: the % may be the effect or the level left
In short: (§2)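 High-fat-diet hamsters gavaged 50 or 100 mg/kg in 0.5% CMC for 16 weeks (n = 8/group). Aorta from root to mid-descending thoracic segment was fixed in 4% PFA and stained with 0.6% Oil Red O in 60% isopropanol for 30 min. Plaque area was taken as a ratio of total luminal area from stereoscope en face images. Mean ± SD, t-test.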

Syrian golden hamster [10] = assay: Antiatherogenic activity in high-fat diet fed Syrian hamster assessed as reduction of atherosclerotic lesions size in aortic arch at 100 mg/kg, po administered for 16 weeks by oil red o staining-based assay relative to high-fat diet fed control; assay type: functional, Mesocricetus auratus; parameters: scale not given: the % may be the effect or the level left; in short: as §2
Syrian golden hamster [11] = assay: Antiatherogenic activity in high-fat diet fed Syrian hamster assessed as decrease in plasma L5 level at 50 mg/kg, po administered for 16 weeks by fast protein liquid chromatographic analysis (reference value: 13.7%); assay type: functional, Mesocricetus auratus; parameters: scale not given: the % may be the effect or the level left
Syrian golden hamster [12] = assay: Antiatherogenic activity in high-fat diet fed Syrian hamster assessed as decrease in plasma L5 level at 100 mg/kg, po administered for 16 weeks by fast protein liquid chromatographic analysis (reference value: 13.7%); assay type: functional, Mesocricetus auratus; parameters: scale not given: the % may be the effect or the level left
Homo sapiens [13] = species: Homo sapiens; assay: Inhibition of L5-induced apoptosis in HAEC preincubated for 30 mins followed by L5 induction measured after 24 hrs by Hoechst 33342 and calcein-AM staining-based fluorescence microscopic analysis; assay type: functional
In short: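 Subconfluent HAECs pretreated 30 min with vehicle (0.1% DMSO) or agent (0.3, 1, 3 µM), then ± L5 (50 µg/mL; L1 as negative control) for 24 h. Cells stained 10 min with 1 µM Hoechst 33342 plus calcein-AM and imaged by epifluorescence. Condensed or fragmented nuclei were scored as apoptotic; percentage of apoptotic cells from 6 samples, mean ± SD, t-test.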

Syrian golden hamster [14] = assay: Antiatherogenic activity in high-fat diet fed Syrian hamster assessed as downregulation of active caspase-3 expression in aorta at 50 to 100 mg/kg, po administered for 16 weeks by immunohistochemical analysis; assay type: functional, organism-based; details: Mesocricetus auratus
Homo sapiens [15] = species: Homo sapiens; assay: Inhibition of L5-induced caspase-3 activation in HAEC preincubated for 30 mins followed by L5 induction measured after 24 hrs by immunoblot analysis; assay type: functional
In short: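 HAECs pretreated 30 min with vehicle (0.1% DMSO) or agent (0.3–3 µM), then ± L5 (50 µg/mL) 24 h. Cleaved caspase-3 immunoblot normalized to β-actin relative to vehicle control. Densitometry, n = 4, mean ± SD, Student's t-test.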

[16] = target: Oxidized low-density lipoprotein receptor 1 (Homo sapiens) (UniProt P78380); assay: Inhibition of LOX1-induced DiI-L5 endocytosis in HAEC at 3 uM preincubated for 30 mins followed by DiI-L5 treatment measured after 8 hrs by fluorescence microscopic analysis
In short: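 L5 labeled with DiI (1 mg/mL L5 with 80 µM DiI, 37 °C overnight), re-isolated by ultracentrifugation and dialyzed. HAECs were pretreated ± 3 µM agent for 30 min, then given DiI-L5 (50 µg/mL) for 8 h. Internalization was imaged by fluorescence microscopy with Hoechst nuclear counterstain.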

Homo sapiens [17] = species: Homo sapiens; assay: Inhibition of L5-induced LOX1 expression in HAEC at 0.3 to 3 uM by immunoblot analysis; assay type: functional
In short: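 HAECs exposed to agent at the indicated concentrations with L5 (50 µg/mL). LOX-1 immunoblot on lysates, normalized to β-actin relative to untreated control. Densitometry from 4 independent experiments, mean ± SD, Student's t-test.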

[18] = target: Oxidized low-density lipoprotein receptor 1 (Homo sapiens) (UniProt P78380); assay: Inhibition of L5-activated LOX1-induced p38 MAPK phosphorylation in HAEC preincubated for 30 mins followed by L5 induction measured after 120 mins by Western blot analysis
In short: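 HAECs pretreated 30 min with TS92 anti-LOX-1 antibody (10 µg/mL), SB203580 (2 µM) or vehicle, then ± L5 or L1 control (50 µg/mL) for 120 min. Phospho-p38 immunoblot normalized to total p38. Densitometry, 4 experiments, mean ± SD.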

[19] = target: MAP kinase p38 (Homo sapiens) (UniProt O15264+Q15759+Q16539+P53778); assay: Activation of PI3K/Akt/eNOS signaling in HAEC assessed as inhibition of L5-induced p38 MAPK phosphorylation preincubated for 30 mins followed by L5 induction measured after 120 mins by Western blot analysis in presence of PI3K inhibitor wortmannin, Akt inhibitor, eNOS inhibitor L-NAME; assay type: protein assay
In short: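 HAECs pretreated 30 min with vehicle (0.1% DMSO), wortmannin (20 nM), Akt inhibitor (2 nM) or L-NAME (0.1 mM), then ± agent (0.3, 1 or 3 µM) 30 min, then L5 (50 µg/mL) 120 min. Phospho-p38 MAPK immunoblot normalized to total p38 MAPK relative to vehicle control. Densitometry, 4 independent experiments, mean ± SD, t-test.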

Homo sapiens [20] = species: Homo sapiens; assay: Activation of PI3K/Akt/eNOS signaling in HAEC assessed as inhibition of L5-induced caspase-3 activation preincubated for 30 mins followed by L5 induction measured after 24 hrs by Western blot analysis in presence of PI3K inhibitor wortmannin, Akt inhibitor, eNOS inhibitor L-NAME
In short: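 Primary HAECs (passage 3–4, 2% FBS complete medium) pretreated 30 min with vehicle (0.1% DMSO) or L-NAME (0.1 mM), then 3 µM test agent 30 min, then ± L5 (50 µg/mL) 24 h. Active caspase-3 measured by immunoblot on 50 µg lysate, normalized to β-actin relative to vehicle control. Densitometry, n = 4, mean ± SD, Student's t-test.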

[21] = target: T1, Nitric oxide synthase 3 (Homo sapiens) (UniProt P29474); assay: Induction of eNOS phosphorylation in HAEC at 3 uM after 10 to 30 mins by Western blot analysis
T1 sequence (whole entry): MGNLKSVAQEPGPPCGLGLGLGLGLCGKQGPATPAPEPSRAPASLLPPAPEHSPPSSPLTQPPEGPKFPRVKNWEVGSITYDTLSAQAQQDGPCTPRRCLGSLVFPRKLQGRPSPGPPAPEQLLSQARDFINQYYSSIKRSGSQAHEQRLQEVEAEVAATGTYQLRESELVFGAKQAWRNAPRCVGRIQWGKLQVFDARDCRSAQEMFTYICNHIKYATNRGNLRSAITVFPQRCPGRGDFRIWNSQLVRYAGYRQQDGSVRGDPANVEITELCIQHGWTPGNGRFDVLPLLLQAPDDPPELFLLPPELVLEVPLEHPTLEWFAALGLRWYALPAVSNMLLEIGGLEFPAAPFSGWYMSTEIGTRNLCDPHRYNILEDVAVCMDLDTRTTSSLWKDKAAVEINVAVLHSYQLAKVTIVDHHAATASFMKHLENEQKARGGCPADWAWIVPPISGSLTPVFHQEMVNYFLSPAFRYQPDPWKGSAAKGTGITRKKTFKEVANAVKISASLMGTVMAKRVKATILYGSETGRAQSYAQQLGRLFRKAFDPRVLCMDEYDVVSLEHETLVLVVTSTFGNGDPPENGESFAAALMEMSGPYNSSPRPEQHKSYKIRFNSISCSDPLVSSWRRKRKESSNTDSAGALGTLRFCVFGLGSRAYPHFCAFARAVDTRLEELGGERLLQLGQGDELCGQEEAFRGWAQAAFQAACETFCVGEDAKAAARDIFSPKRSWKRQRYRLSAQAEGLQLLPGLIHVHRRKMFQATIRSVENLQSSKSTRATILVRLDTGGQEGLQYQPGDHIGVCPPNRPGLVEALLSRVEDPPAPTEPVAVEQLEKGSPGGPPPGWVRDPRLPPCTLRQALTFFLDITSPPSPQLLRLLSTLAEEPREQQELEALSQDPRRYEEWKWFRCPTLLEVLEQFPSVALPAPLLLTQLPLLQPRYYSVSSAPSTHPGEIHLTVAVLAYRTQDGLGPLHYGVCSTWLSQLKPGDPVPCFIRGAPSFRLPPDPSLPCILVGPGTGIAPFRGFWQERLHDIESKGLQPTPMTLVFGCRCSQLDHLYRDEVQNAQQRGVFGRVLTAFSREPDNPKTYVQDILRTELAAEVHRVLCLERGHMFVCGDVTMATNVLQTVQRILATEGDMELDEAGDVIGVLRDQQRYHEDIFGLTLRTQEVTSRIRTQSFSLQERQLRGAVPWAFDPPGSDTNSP
In short: (§3)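 HAECs treated with 3 µM agent or vehicle (0.1% DMSO) for 10, 30, 60, 120 and 240 min. Lysates were immunoblotted for p-eNOS and p-Akt, normalized to total eNOS or Akt relative to vehicle control. Densitometry, 4 independent experiments, mean ± SD, Student's t-test.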

[22] = target: T1, Nitric oxide synthase 3 (Homo sapiens); assay: Induction of eNOS phosphorylation in HAEC at 3 uM after 60 to 240 mins by Western blot analysis; in short: as §3
Homo sapiens [23] = species: Homo sapiens; assay: Induction of Akt phosphorylation in HAEC at 3 uM after 10 to 30 mins by Western blot analysis; in short: as §3
Homo sapiens [24] = species: Homo sapiens; assay: Induction of Akt phosphorylation in HAEC at 3 uM after 60 to 240 mins by Western blot analysis; in short: as §3
[25] = target: T1, Nitric oxide synthase 3 (Homo sapiens); assay: Induction of eNOS phosphorylation in HAEC at 3 uM measured at 30 mins by Western blot analysis in presence of wortmannin and Akt inhibitor
In short: (§4)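 HAECs pretreated 30 min with vehicle (0.1% DMSO), 20 nM wortmannin or 2 nM Akt inhibitor, then ± 3 µM agent for 30 min. p-Akt and p-eNOS were immunoblotted and normalized to β-actin relative to vehicle control. Densitometry, n = 4 independent experiments, mean ± SD, t-test.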

Homo sapiens [26] = species: Homo sapiens; assay: Induction of Akt phosphorylation in HAEC at 3 uM measured at 30 mins by Western blot analysis in presence of wortmannin and Akt inhibitor; in short: as §4
Homo sapiens [27] = species: Homo sapiens; assay: Reversal of L5-induced Akt dephosphorylation in HAEC at 3 uM preincubated for 30 mins followed by L5 induction measured after 24 hrs by Western blot analysis
In short: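 HAECs pretreated 30 min with vehicle (0.1% DMSO) or 3 µM agent, then ± L5 (50 µg/mL) for 24 h. p-Akt immunoblot normalized to β-actin relative to vehicle control. Densitometry, 4 independent experiments, mean ± SD, Student's t-test.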

Oc1ccc2c(c1)OCO2
9.5%: Activity (Syrian golden hamster [11])
31.5%: Activity (Syrian golden hamster [9])
47.3%: Activity (Syrian golden hamster [10])
active: Activity (Syrian golden hamster [3]) Dose-dependent effect | Activity (Syrian golden hamster [4]) Dose-dependent effect | Activity (Syrian golden hamster [5]) | Activity (Syrian golden hamster [6]) | Activity (Syrian golden hamster [7]) | Activity (Syrian golden hamster [8]) | inhibition (Homo sapiens [13]) Dose-dependent effect | Activity (Syrian golden hamster [14]) | inhibition (Homo sapiens [15]) Dose-dependent effect | inhibition [16] | inhibition (Homo sapiens [17]) | inhibition [18] Dose-dependent effect | Activity [21] | Activity (Homo sapiens [23]) | Activity (Homo sapiens [27])
Non-toxic: Activity (Syrian golden hamster [1]) | Activity (Syrian golden hamster [2])
5.7%: Activity (Syrian golden hamster [12])
inactive: inhibition [19] | inhibition (Homo sapiens [20]) | Activity [22] | Activity (Homo sapiens [24]) | Activity [25] | Activity (Homo sapiens [26])
